One block for each compound: values may come before it. Calls of active or inactive are those of the source. The calls are words filed in the database; no cut-off is given here.
What was measured:
[1] = target: T1, Neuropeptide Y receptor type 4 (Homo sapiens, UniProt P50391); assay: Allosteric antagonist activity at […]-tagged human NPY4R expressed in COS7 cells co-expressing Gqi5-alpha assessed as inhibition of PP-induced Ca2+ flux by Fluo-2 AM dye based fluorescent assay relative to control; assay type: functional, cell-based
[2] = target: T2, Neuropeptide Y receptor type 1 (Mus musculus) (UniProt Q04573); assay: Allosteric antagonist activity at NPY1R in mouse descending colon mucosa assessed as reduction in PYY-induced ion transport at 30 uM by electrophysiology
T2 sequence (whole entry): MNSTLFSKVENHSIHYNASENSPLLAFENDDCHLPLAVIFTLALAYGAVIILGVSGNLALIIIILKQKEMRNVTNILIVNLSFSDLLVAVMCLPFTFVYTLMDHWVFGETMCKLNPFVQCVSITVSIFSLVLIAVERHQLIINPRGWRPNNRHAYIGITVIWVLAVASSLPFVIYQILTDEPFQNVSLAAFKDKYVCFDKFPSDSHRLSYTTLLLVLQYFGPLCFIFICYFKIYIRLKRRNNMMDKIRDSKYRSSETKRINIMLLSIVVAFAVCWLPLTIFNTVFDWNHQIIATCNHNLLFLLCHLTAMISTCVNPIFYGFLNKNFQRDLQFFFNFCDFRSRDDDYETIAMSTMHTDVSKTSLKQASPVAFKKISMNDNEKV

[3] = target: T3, Neuropeptide Y receptor type 2 (Mus musculus) (UniProt P97295); assay: Allosteric antagonist activity at NPY2R in mouse descending colon mucosa assessed as reduction in PYY-induced ion transport at 30 uM by electrophysiology
T3 sequence (whole entry): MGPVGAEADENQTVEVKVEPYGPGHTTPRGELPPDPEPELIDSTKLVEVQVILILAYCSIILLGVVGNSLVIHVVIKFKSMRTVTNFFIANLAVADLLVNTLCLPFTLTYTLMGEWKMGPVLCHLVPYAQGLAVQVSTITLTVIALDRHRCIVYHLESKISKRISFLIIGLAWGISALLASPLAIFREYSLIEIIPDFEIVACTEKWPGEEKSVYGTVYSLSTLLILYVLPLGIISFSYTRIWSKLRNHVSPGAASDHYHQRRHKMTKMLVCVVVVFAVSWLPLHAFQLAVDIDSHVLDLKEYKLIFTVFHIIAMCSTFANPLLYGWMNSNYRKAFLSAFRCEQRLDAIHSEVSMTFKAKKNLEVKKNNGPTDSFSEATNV

[4] = target: T2, Neuropeptide Y receptor type 1 (Mus musculus); assay: Allosteric antagonist activity at NPY1R in mouse descending colon mucosa assessed as reduction in PYY-induced ion transport at 0.3 to 30 uM by electrophysiology; conditions: dose 0.3-30 µM
[5] = target: T3, Neuropeptide Y receptor type 2 (Mus musculus); assay: Allosteric antagonist activity at NPY2R in mouse descending colon mucosa assessed as reduction in PYY-induced ion transport at 0.3 to 30 uM by electrophysiology; conditions: dose 0.3-30 µM
[6] = target: T1, Neuropeptide Y receptor type 4; assay: Allosteric antagonist activity at human NPY4R expressed in HEK293 cells assessed as reduction in PP-induced arrestin-3 recruitment at 30 uM measured after 30 mins by BRET assay; assay type: cell-based; conditions: filed as allosteric antagonist
Procedure, shortened: (§1)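 BRET in HEK293 cells transiently expressing Y4R-Rluc8 and venus-arr3. Pretreated with 30 μM compound or DMSO, then read continuously for 30 min after 100 nM PP. Fluorescence/luminescence ratio, unstimulated control subtracted to give netBRET. Rate constant k from a one-phase association fit. N ≥ 4, unpaired t-test.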

[7] = target: T1, Neuropeptide Y receptor type 4; assay: Allosteric antagonist activity at human NPY4R expressed in HEK293 cells assessed as reduction in rate of PP-induced arrestin-3 recruitment at 30 uM measured after 30 mins by BRET assay; assay type: cell-based; conditions: filed as allosteric antagonist; procedure, shortened: as §1
[8] = target: T1, Neuropeptide Y receptor type 4; assay: Inhibition of receptor internalization of eYFP-tagged human NPY4R expressed in HEK293 cells at 30 uM after 30 mins by fluorescence microscopy; assay type: cell-based
Procedure, shortened: (§2)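 HEK293 cells stably expressing Y4R-eYFP, nuclei stained with Hoechst. Cells given 30 μM compound or DMSO in OptiMEM, then 10 or 100 nM PP (or medium) for 30 min at 37 °C. eYFP imaged at a fixed 400 ms exposure. Cell-surface fluorescence quantified as pixel intensity, normalized to unstimulated DMSO control.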

[9] = target: T1, Neuropeptide Y receptor type 4; assay: Inhibition of 10 nM PP-induced receptor internalization of eYFP-tagged human NPY4R expressed in HEK293 cells at 30 uM after 30 mins by fluorescence microscopy; assay type: cell-based; conditions: filed as allosteric antagonist; procedure, shortened: as §2
[10] = target: T1, Neuropeptide Y receptor type 4; assay: Inhibition of 100 nM PP-induced receptor internalization of eYFP-tagged human NPY4R expressed in HEK293 cells at 30 uM after 30 mins by fluorescence microscopy; assay type: cell-based; conditions: filed as allosteric antagonist; procedure, shortened: as §2
[11] = target: T1, Neuropeptide Y receptor type 4; assay: Displacement of [125I]-PP from human NPY4R expressed in HEK293 cell membranes incubated for 5 hrs by microBeta scintillation counting assay; conditions: Cell membrane, filed as allosteric antagonist
Procedure, shortened: (§3)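 Membranes from stable HEK293 Y4R-eYFP cells, 0.3 μg in HEPES buffer (25 mM HEPES, […], 1 mM MgCl2, Pefabloc, pH 7.4) with DMSO or compound. Incubated with 60 or 180 pM human ¹²⁵I-PP for 5 h at room temperature. Nonspecific binding set with 1 μM PP. Bound ligand collected on PEI-soaked GF/C filters and counted by scintillation.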

[12] = target: T1, Neuropeptide Y receptor type 4; assay: Displacement of [125I]-PP from human NPY4R expressed in HEK293 cell membranes assessed as remaining radioligand binding incubated for 5 hrs using 60 pM [125I]-PP by microBeta scintillation counting assay; conditions: Cell membrane, filed as allosteric antagonist; procedure, shortened: as §3
[13] = target: T1, Neuropeptide Y receptor type 4; assay: Displacement of [125I]-PP from human NPY4R expressed in HEK293 cell membranes assessed as remaining radioligand binding incubated for 5 hrs using 180 pM [125I]-PP by microBeta scintillation counting assay; conditions: Cell membrane; procedure, shortened: as §3
[14] = target: T4, Neuropeptide Y receptor type 1 (Homo sapiens) (UniProt P25929); assay: Allosteric antagonist activity at […]-tagged human NPY1R expressed in COS7 cells co-expressing Gqi5-alpha assessed as inhibition of NPY-induced Ca2+ flux at 30 uM by Fluo-2 AM dye based fluorescent assay; assay type: functional, cell-based
T4 sequence (whole entry): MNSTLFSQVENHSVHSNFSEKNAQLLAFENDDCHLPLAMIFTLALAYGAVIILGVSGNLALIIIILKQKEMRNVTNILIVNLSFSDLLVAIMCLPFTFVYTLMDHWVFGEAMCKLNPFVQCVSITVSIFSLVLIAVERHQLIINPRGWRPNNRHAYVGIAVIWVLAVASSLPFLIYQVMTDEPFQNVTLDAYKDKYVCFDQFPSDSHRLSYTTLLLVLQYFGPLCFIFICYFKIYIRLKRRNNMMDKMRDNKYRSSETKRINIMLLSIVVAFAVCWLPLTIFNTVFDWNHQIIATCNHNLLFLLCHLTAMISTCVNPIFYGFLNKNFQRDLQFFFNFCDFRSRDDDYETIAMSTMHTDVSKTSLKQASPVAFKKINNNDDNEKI
Procedure, shortened: (§4)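 Stable COS7 lines expressing Y1R-, Y2R- or Y5R-eYFP plus chimeric Δ6Gαqi4myr, loaded with 2.4 μM Fluo2-AM in HBSS/20 mM HEPES/2.5 mM probenecid pH 7.4. After 20 s baseline, DMSO or 30 μM compound added, NPY added 110 s later, 140 s run. Read at ex 485/em 525 nm. Signal taken as x-fold over basal, normalized to 1 μM NPY maximum. N ≥ 3.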

[15] = target: T5, Neuropeptide Y receptor type 2 (Homo sapiens) (UniProt P49146); assay: Allosteric antagonist activity at […]-tagged human NPY2R expressed in COS7 cells co-expressing Gqi5-alpha assessed as inhibition of NPY-induced Ca2+ flux at 30 uM by Fluo-2 AM dye based fluorescent assay; assay type: functional, cell-based; procedure, shortened: as §4
T5 sequence (whole entry): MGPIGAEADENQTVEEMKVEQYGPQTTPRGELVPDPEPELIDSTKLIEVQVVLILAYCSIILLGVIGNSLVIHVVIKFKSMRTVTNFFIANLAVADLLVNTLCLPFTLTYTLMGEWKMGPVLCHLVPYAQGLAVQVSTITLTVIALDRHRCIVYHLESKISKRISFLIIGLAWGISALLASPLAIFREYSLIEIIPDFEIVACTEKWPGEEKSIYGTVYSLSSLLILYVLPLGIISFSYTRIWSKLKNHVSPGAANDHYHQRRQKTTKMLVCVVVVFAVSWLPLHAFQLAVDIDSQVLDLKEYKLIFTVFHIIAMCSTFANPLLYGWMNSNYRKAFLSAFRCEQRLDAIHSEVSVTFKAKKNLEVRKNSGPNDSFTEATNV

[16] = target: T6, Neuropeptide Y receptor type 5 (Homo sapiens) (UniProt Q15761); assay: Allosteric antagonist activity at […]-tagged human NPY5R expressed in COS7 cells co-expressing Gqi5-alpha assessed as inhibition of NPY-induced Ca2+ flux at 30 uM by Fluo-2 AM dye based fluorescent assay; assay type: functional, cell-based; procedure, shortened: as §4
T6 sequence (whole entry): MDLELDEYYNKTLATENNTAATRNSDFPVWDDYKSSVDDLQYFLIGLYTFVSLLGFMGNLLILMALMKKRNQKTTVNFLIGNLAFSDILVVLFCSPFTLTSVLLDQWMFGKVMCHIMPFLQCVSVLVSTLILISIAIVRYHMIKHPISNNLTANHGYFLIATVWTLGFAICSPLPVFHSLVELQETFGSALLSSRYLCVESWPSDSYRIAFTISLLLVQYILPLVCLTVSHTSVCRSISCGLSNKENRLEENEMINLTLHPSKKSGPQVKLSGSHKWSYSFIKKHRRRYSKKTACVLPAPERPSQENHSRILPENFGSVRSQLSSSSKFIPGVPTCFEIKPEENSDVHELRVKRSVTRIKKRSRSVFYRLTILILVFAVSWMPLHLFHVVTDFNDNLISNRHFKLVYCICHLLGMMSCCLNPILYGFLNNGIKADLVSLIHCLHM

COS7 [17] = assay: Allosteric antagonist activity at human NPY4R chimera containing NPY1R transmembrane helix 1 expressed in COS7 cells co-expressing Gqi5-alpha assessed as inhibition of PP-induced Ca2+ flux at 15 uM by Fluo-2 AM dye based fluorescent assay; assay type: cell-based
Procedure, shortened: (§5)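 Y4R/Y1R chimeras carrying Y1R TM1, TM2 or ECL2 segments, C-terminal eYFP, transiently cotransfected with Δ6Gαqi4myr in COS7 cells. Fluo2-AM Ca²⁺ flux. 15 μM antagonist or DMSO added, followed by PP. Reduction in PP response given relative to DMSO control, normalized to 1 μM PP.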

COS7 [18] = assay: Allosteric antagonist activity at human NPY4R chimera containing NPY1R transmembrane helix 2 expressed in COS7 cells co-expressing Gqi5-alpha assessed as inhibition of PP-induced Ca2+ flux at 15 uM by Fluo-2 AM dye based fluorescent assay; assay type: cell-based; procedure, shortened: as §5
COS7 [19] = assay: Allosteric antagonist activity at human NPY4R chimera containing NPY1R extracellular loop 2 expressed in COS7 cells co-expressing Gqi5-alpha assessed as inhibition of PP-induced Ca2+ flux at 15 uM by Fluo-2 AM dye based fluorescent assay; assay type: cell-based; procedure, shortened: as §5

T1 sequence (P50391 whole entry): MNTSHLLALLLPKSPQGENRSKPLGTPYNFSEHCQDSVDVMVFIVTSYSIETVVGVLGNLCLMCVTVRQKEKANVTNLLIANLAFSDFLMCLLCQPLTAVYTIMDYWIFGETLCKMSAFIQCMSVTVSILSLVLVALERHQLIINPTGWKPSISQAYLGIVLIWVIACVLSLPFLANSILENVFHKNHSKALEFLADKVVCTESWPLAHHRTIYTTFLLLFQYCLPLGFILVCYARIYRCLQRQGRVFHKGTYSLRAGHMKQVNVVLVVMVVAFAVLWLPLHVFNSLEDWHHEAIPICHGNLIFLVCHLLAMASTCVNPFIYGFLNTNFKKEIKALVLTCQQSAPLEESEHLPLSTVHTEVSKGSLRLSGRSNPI

- pIC50 [1]: inactive
- IC50 ([1]; cos7): Not Active
- inhibition [2]: inactive
- inhibition [3]: inactive
- inhibition [4]: inactive
- inhibition [5]: inactive
SMILES: CS(=O)(=O)N1CCCC[C@@H]1C(=O)Nc1nc2cc3c(cc2s1)OCCO3

- IC50 ([1]; read-out: IC50): 4 µM
- inhibition [6]: Active
- inhibition [7]: Active
- inhibition [8]: inactive
- inhibition [9]: Active
- inhibition [10]: Active
- inhibition [11]: Dose-dependent effect
- Activity [12]: 15%
- inhibition [13]: inactive
- inhibition [14]: inactive
- inhibition [15]: inactive
- inhibition [16]: inactive
SMILES: CS(=O)(=O)N1CCCCC1C(=O)Nc1nc2cc3c(cc2s1)OCCO3 (racemic)
- inhibition (COS7 [17]): inactive
- inhibition (COS7 [18]): inactive
- inhibition (COS7 [19]): inactive
